The whole screen tested about 65,000 compounds, of which about 1,200 (1.8%) were called active.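 How the source made its calls: active means activation above the mean activation of all tested compounds plus 3 SD (cut at about 50% in these data); inactive means the rest.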 The full list was thinned out, with actives kept by preference.
What follows are molecules tested against Steroidogenic factor 1 (Homo sapiens) (UniProt Q13285) (assay: SF-1 ligand-binding domain transactivation enhancers – cell-based, CHO-K1, Gal4-SF-1 LBD, luciferase luminescence, primary screen (AID 522)). Conditions: CHO-K1 Gal4-SF-1 LBD luciferase reporter; at 10 µM; active compounds read high; % increase over DMSO SF-1-specific signal.
Chain of Steroidogenic factor 1 (Homo sapiens) (Q13285 whole entry, looked up, the tested form may be a part): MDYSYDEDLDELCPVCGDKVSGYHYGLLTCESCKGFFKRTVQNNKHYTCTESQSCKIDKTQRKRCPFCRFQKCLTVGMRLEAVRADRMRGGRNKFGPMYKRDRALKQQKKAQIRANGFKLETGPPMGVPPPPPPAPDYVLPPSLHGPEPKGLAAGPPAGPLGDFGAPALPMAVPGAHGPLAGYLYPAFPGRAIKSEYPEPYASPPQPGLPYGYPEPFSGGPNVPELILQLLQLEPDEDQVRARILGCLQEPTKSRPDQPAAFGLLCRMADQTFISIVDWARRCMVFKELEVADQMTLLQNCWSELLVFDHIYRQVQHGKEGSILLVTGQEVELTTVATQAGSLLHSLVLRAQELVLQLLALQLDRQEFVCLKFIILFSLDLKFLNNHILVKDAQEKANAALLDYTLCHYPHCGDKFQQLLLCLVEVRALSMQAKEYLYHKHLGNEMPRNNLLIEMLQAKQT
In short: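 Assay system – CHO-K1 cells with Gal4–hSF-1 LBD chimera plus Gal4-driven luciferase · Quantity – 4,000 cells per well · Times – compound added 1 h post-seeding, 20 h exposure at 37 °C, 5% CO2 · Measured by – luciferase light emission · Benchmarks – DMSO and mock-transfected background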
`O=C(CN1C(=O)NC2(CCCCC2)C1=O)NCCC1=CCCCC1` was tested, and the activation was 2.8% (inactive). In the case of `O=C(Nc1cccnc1)c1ccc2c(c1)OCO2`, the activation is reported as 13.2% (inactive). For `CCc1ccc(N2CC(C(=O)NC3=NCCS3)CC2=O)cc1` (stereo not given), the activation was -7.9% (inactive). With `O=C(CCS(=O)(=O)c1ccccc1)Nc1nc2c(s1)CCCC2` the activation was 3.8% (inactive). With `O=C(Nn1cnc2ccccc2c1=O)c1ccc(F)cc1Cl` the activation was 64.7% (active). In the case of `COc1ccccc1Nc1ncc(C(C)=O)c(C)n1`, the activation is reported as 34% (inactive). In the case of `CCOC(=O)c1cc(-c2nnc(-c3cc(OC)c(OC)c(OC)c3)o2)c(C)nc1C`, the activation is reported as -11% (inactive). With `CCOC(=O)c1c(C)[nH]c(C(=O)COc2ccc3c(c2)OCO3)c1C` the activation was 28.5% (inactive). For `CCOC(=O)C1CCN(C(=O)Cc2c(C(=O)O)[nH]c3ccccc23)CC1`, the activation was -12.1% (inactive). With `Clc1ccc(Cc2nnc(-c3cccs3)o2)cc1` the activation was 59.5% (active). In the case of `COc1ccc(N2C(=O)c3cccc4cccc(c34)C2=O)nn1`, the activation is reported as 0.5% (inactive). `Clc1cccc(Cl)c1Cn1nnc(-c2cccs2)n1` was tested, and the activation was 50.8% (active). For `CC(NC(=O)c1cc(-c2ccccc2)on1)c1ccccc1` (stereo not given), the activation was 1.6% (inactive). For `Cc1cc(N2C(=O)C(=O)/C(=C(/O)c3ccccc3)C2c2cccc(Br)c2)no1` (stereo not given), the activation was 2.6% (inactive). With `CC(C)(C)c1csc(NC2=NS(=O)(=O)c3ccccc32)n1` the activation was 50.5% (active). With `CC(C)Cn1c(CCC(=O)O)ccc1-c1cccs1` the activation was 2.5% (inactive). With `Cn1c(=O)n(C)c2cc(C(=O)Nc3ccc4c(c3)OCO4)ccc21` the activation was 21.2% (inactive). In the case of `COc1ccc(CC(=O)Nc2ccc(-c3nnc(-c4ccc(C)cc4)o3)cc2)cc1`, the activation is reported as -47.6% (inactive). In the case of `O=C(NCc1ccccn1)c1cc2ccccc2oc1=O`, the activation is reported as 12.4% (inactive). `O=C(Cn1cnc2c(cnn2-c2ccc(F)cc2)c1=O)NCCc1ccccc1` was tested, and the activation was -19.4% (inactive). For `CC(=O)Nc1ccc(S(=O)(=O)N2CCN(CCCOc3cc(C)ccc3C)CC2)cc1`, the activation was -14.5% (inactive). With `O=C(c1c(Cl)nc2sccn12)N1CCCc2ccccc21` the activation was 4.7% (inactive). In the case of `COc1cc(N=Cc2c(O)[nH]c3ccccc23)cc(OC)c1OC`, the activation is reported as -0.5% (inactive). In the case of `O=C(Nc1ccc2c(c1)OCCO2)c1ccncc1`, the activation is reported as 20.3% (inactive). With `CCOC(=O)N1CCN(C(=O)C2CC(c3ccc(F)cc3)=NO2)CC1` (stereo not given) the activation was -7.2% (inactive). In the case of `CN(CCc1ccccn1)S(=O)(=O)c1ccc2c3c(cccc13)C(=O)N2`, the activation is reported as 14.4% (inactive). In the case of `CCOC(=O)c1sc(/N=C/Nc2nc(C)c(C(=O)OCC)s2)nc1C`, the activation is reported as -2% (inactive). With `CC1C(c2ccccc2)=[N+]([O-])C2(CCCC2)N1O` (stereo not given) the activation was 18.6% (inactive). `COc1ccc2c(c1)CCc1c(C(=O)Nc3c(C)n(C)n(-c4ccccc4)c3=O)noc1-2` was tested, and the activation was -6% (inactive). `O=C(O)CSCNC(=O)CC12CC3CC(CC(C3)C1)C2` was tested, and the activation was -5.6% (inactive). `CCOC(=O)C1Cn2c(nc3c(c2=O)C(C)(CC)Cc2ccccc2-3)S1` (stereo not given) was tested, and the activation was -8.9% (inactive). For `COc1ccc(NC(=O)c2c(C)oc3c2CCCC3)cc1`, the activation was 26.5% (inactive). `CCOC(=O)c1sc(=S)n2c1[nH]c(=O)c1ccc(C(=O)OC)cc12` was tested, and the activation was -7.4% (inactive). `COc1ccc(S(=O)(=O)N2CCCC(C(=O)Nc3ccc(NC(=O)c4ccccn4)cc3)C2)cc1` (stereo not given) was tested, and the activation was 63.3% (active). `O=C(O)[C@@H]1CCCN1c1ncnc2sc3c(c12)CCC3` was tested, and the activation was -13.4% (inactive). In the case of `O=C(Nc1ccc(-c2nnc(-c3ccccc3)o2)cc1)C1CCCO1` (stereo not given), the activation is reported as 65.9% (active). With `CCOC(=O)c1c(C)[nH]c(C(=O)NCc2ccccc2OC)c1C` the activation was 24.8% (inactive). For `COc1ccc(-c2cc(C(=O)NC(C(=O)O)C(C)C)c(C)o2)cc1OC` (stereo not given), the activation was 56.5% (active). In the case of `O=C(Cc1ccccc1)n1nc(-c2ccccc2)nc1NCc1ccco1`, the activation is reported as 50.5% (active). In the case of `CCOC(=O)c1[nH]c2ccc(OC)cc2c1NC(=O)CCN1CCN(Cc2ccccc2)CC1`, the activation is reported as -7.7% (inactive). In the case of `CCCCC(CCC(=O)Nc1ccc(C(=O)OCC)cc1)C(=O)O` (stereo not given), the activation is reported as -8.4% (inactive). In the case of `C=CCNC(=O)c1ccc(C)c(Br)c1`, the activation is reported as -12.1% (inactive). With `CN(c1ccc(C(=O)NCCC2=CCCCC2)cc1)S(C)(=O)=O` the activation was 55.4% (active). With `CCN(CC)S(=O)(=O)c1cc(C(=O)Nc2ccccn2)ccc1C` the activation was 49.3% (inactive). `CNC(=O)NCCN1CCCC1=O` was tested, and the activation was 1% (inactive). For `COc1cc(NS(=O)(=O)c2ccccc2)ccc1-n1nc(C)cc1C`, the activation was -10.6% (inactive). In the case of `COc1ccc(NC(=O)CSc2nnc(-c3cccs3)n2Cc2ccco2)cc1OC`, the activation is reported as -6% (inactive). With `CN(C(=O)c1ccno1)c1nnc(-c2cccnc2)s1` the activation was -11.5% (inactive). With `CS(=O)(=O)N1CCN(C(=O)Cc2ccccc2)CC1` the activation was 3.5% (inactive). With `COC(=O)c1ccc(NCC(=O)c2ccccc2)cc1` the activation was 68.7% (active). In the case of `CN(C)CCSc1nc(N)c2c3c(sc2n1)COC(C)(C)C3`, the activation is reported as 3.5% (inactive). `O=C(Nc1ccc(-c2nnc(-c3ccccc3)o2)cc1)c1ccc(Br)o1` was tested, and the activation was 10.9% (inactive). `Cc1ccc(F)cc1NC(=O)Cc1nn(C)c(=O)c2ccccc12` was tested, and the activation was -42.9% (inactive). In the case of `COc1cccc2sc(Nc3nc(C)c(C(C)=O)s3)nc12`, the activation is reported as 109% (active). `COc1ccc(CCNC(=O)c2cc(-c3ccc4c(c3)OCO4)on2)cc1OC` was tested, and the activation was 3.9% (inactive). For `COc1cccc(N2CCN(C3CC(=O)N(c4ccc(Cl)cc4)C3=O)CC2)c1` (stereo not given), the activation was -14.7% (inactive). `COc1ccc(S(=O)(=O)N2CCCC2)c(C)c1C` was tested, and the activation was -8.5% (inactive). In the case of `CC(C)(C)c1ccc(C(=O)CSc2ncn[nH]2)cc1`, the activation is reported as 57.1% (active). `CCCCOC(=O)NCN1C(=O)C2C3C=CC(C3)C2C1=O` (stereo not given) was tested, and the activation was -13.3% (inactive). In the case of `CCCOc1cccc(C(=O)Nc2nnn(CCC)n2)c1`, the activation is reported as 26.3% (inactive). For `COc1ccc(-n2ncc3c(N4CCc5ccccc54)ncnc32)cc1`, the activation was 59.8% (active). With `O=C(NCc1ccco1)c1nc(-c2ccccc2)n(-c2ccccc2)n1` the activation was -4.9% (inactive). With `CCC(=O)NC(=Nc1nc2ccccc2s1)NC(=O)CC` the activation was 60.7% (active). `COc1ccc(-c2cc(C(F)(F)F)n3nc(C(=O)N4CCOCC4)c(Cl)c3n2)cc1` was tested, and the activation was -9.4% (inactive). In the case of `COc1ccccc1NC(=O)CSc1nnc(-c2ccoc2C)n1CCc1ccccc1`, the activation is reported as -3.3% (inactive).
